# Legend:
# [1] = biological target: Neuronal acetylcholine receptor subunit alpha-7 (Homo sapiens, UniProt P36544); assay: Agonist activity at alpha7 nAChR (unknown origin) expressed in HEK293 cells assessed as increase in calcium influx by Fluo-4-AM dye based FLIPR assay; format: cell-based
# Outline: (§1)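 Ca2+-based fluorescence imaging plate reader screen, run as two assays: α7 nAChR agonism and 5-HT3A receptor antagonism. Number of determinations recorded per value.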
# Homo sapiens = organism: Homo sapiens; assay: Selectivity ratio of IC50 for 5-HT3A receptor (unknown origin) to EC50 for alpha7 nAChR (unknown origin) expressed in HEK293 cells; format: cell-based
# Outline: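 Selectivity ratio calculated as 5-HT3A IC50 (FLIPR Ca2+ antagonist assay) divided by α7 EC50 (FLIPR Ca2+ agonist assay).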
# [2] = biological target: T1, 5-hydroxytryptamine receptor 3A (Homo sapiens, UniProt P46098); assay: Antagonist activity at 5-HT3A receptor (unknown origin) assessed as decrease in calcium influx by Fluo-4-AM dye based FLIPR assay; outline: as §1
# T1 sequence (P46098 whole entry): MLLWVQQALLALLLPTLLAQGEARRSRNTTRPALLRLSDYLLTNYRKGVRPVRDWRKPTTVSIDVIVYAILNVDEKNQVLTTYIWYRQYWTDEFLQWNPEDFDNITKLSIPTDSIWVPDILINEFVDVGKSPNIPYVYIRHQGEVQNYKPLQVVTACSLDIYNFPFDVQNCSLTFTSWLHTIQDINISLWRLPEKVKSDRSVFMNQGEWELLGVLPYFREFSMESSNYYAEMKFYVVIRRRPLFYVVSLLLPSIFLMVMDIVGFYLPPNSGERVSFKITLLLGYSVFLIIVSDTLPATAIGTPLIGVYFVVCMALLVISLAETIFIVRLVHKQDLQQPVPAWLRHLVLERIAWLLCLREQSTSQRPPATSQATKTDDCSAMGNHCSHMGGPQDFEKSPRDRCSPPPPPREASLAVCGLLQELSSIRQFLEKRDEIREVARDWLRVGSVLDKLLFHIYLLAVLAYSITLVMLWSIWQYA
# Rattus norvegicus [3] = assay: In vivo agonist activity at alpha7 nAChR in Wistar rat assessed as induction of Arc gene expression in medial prefrontal cortex at 0.3 mg/kg, sc after 2 hrs by qPCR method relative to control; format: functional
# Outline: (§2)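 Rats dosed sc (0.3–10 mg/kg; vehicle 2 mL/kg sc) and c-fos and Arc expression measured in medial prefrontal cortex. Values are normalized to vehicle, mean ± SEM, N = 8. Comparison with vehicle by Dunnett's multiple comparison test (adjusted p). β2-microglobulin served as endogenous control. Plasma and brain/plasma levels were sampled at 3 and 10 mg/kg.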
# [4] = biological target: Neuronal acetylcholine receptor subunit alpha-7 (Rattus norvegicus) (UniProt Q05941); assay: Agonist activity at rat alpha7 nAChR expressed in HEK293 cells co-expressing human RIC-3 assessed as area under current curve at 10 uM at holding potential of -90 mV by whole-cell voltage clamp electrophysiology method relative to acetylcholine; format: cell-based
# Outline: (§3)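 Concentration-response patch-clamp electrophysiology in HEK-293 cells expressing rat α7 nAChR. EC50 is taken from response area. Efficacy is given as Ymax from both area and peak response.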
# Rattus norvegicus [5] = assay: In vivo agonist activity at alpha7 nAChR in Wistar rat assessed as induction of Arc gene expression in medial prefrontal cortex at 10 mg/kg, sc after 2 hrs by qPCR method relative to control; format: functional
# Outline: (§4)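 Rats dosed sc at 0.3–10 mg/kg, or with vehicle at 2 mL/kg sc. Medial prefrontal cortex was assayed for c-fos and Arc expression, normalized to vehicle, with β2-microglobulin as the endogenous control. Data are mean ± SEM, N = 8. Dunnett's multiple comparison test against vehicle gave adjusted p values.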
# Rattus norvegicus [6] = assay: In vivo agonist activity at alpha7 nAChR in Wistar rat assessed as induction of c-fos gene expression in medial prefrontal cortex at 1 mg/kg, sc after 2 hrs by qPCR method relative to control; format: functional; outline: as §2
# [7] = Drug uptake in Wistar rat brain at 3 mg/kg, sc after 2 hrs; format: ADME, organism-based; settings: read-out: Drug uptake
# [8] = Drug uptake in Wistar rat brain at 10 mg/kg, sc after 2 hrs; format: ADME, organism-based; settings: read-out: Drug uptake
# Rattus norvegicus [9] = assay: In vivo agonist activity at alpha7 nAChR in Wistar rat assessed as induction of c-fos gene expression in medial prefrontal cortex at 0.3 mg/kg, sc after 2 hrs by qPCR method relative to control; format: functional; outline: as §2
# [10] = Ratio of drug uptake in Wistar rat brain to plasma at 1 mg/kg, sc after 2 hrs; format: ADME, organism-based; settings: read-out: BPR
# [11] = Ratio of drug uptake in Wistar rat brain to plasma at 0.3 mg/kg, sc after 2 hrs; format: ADME, organism-based; settings: read-out: BPR
# [12] = Ratio of drug uptake in Wistar rat brain to plasma at 3 mg/kg, sc after 2 hrs; format: ADME, organism-based; settings: read-out: BPR
# Outline: (§5)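 Plasma concentration and brain/plasma ratio measured at 3 and 10 mg/kg sc, in the same rats used for the prefrontal c-fos/Arc expression study.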
# Rattus norvegicus [13] = assay: In vivo agonist activity at alpha7 nAChR in Wistar rat assessed as induction of c-fos gene expression in medial prefrontal cortex at 3 mg/kg, sc after 2 hrs by qPCR method relative to control; format: functional; outline: as §2
# [14] = Ratio of drug uptake in Wistar rat brain to plasma at 10 mg/kg, sc after 2 hrs; format: ADME, organism-based; settings: read-out: BPR; outline: as §5
# Rattus norvegicus [15] = assay: In vivo agonist activity at alpha7 nAChR in Wistar rat assessed as induction of c-fos gene expression in medial prefrontal cortex at 10 mg/kg, sc after 2 hrs by qPCR method relative to control; format: functional; outline: as §4
# [16] = biological target: Neuronal acetylcholine receptor subunit alpha-7 (Rattus norvegicus) (UniProt Q05941); assay: Displacement of [125I]Tyr54-alpha-Bungarotoxin from rat alpha7 nAChR expressed in HEK293 cell membranes co-expressing human RIC-3 after 2 hrs by gamma counting method
# [17] = Plasma concentration in Wistar rat at 1 mg/kg, sc after 2 hrs; format: ADME, organism-based
# [18] = biological target: Neuronal acetylcholine receptor subunit alpha-7 (Rattus norvegicus, UniProt Q05941); assay: Agonist activity at rat alpha7 nAChR expressed in HEK293 cells co-expressing human RIC-3 assessed as area under current curve at holding potential of -90 mV by whole-cell voltage clamp electrophysiology method; format: cell-based; outline: as §3
# [19] = Drug uptake in Wistar rat brain at 1 mg/kg, sc after 2 hrs; format: ADME, organism-based; settings: read-out: Drug uptake
# [20] = Plasma concentration in Wistar rat at 0.3 mg/kg, sc after 2 hrs; format: ADME, organism-based
# [21] = Plasma concentration in Wistar rat at 3 mg/kg, sc after 2 hrs; format: ADME, organism-based; outline: as §5
# Rattus norvegicus [22] = assay: In vivo agonist activity at alpha7 nAChR in Wistar rat assessed as induction of Arc gene expression in medial prefrontal cortex at 1 mg/kg, sc after 2 hrs by qPCR method relative to control; format: functional; outline: as §2
# [23] = Drug uptake in Wistar rat brain at 0.3 mg/kg, sc after 2 hrs; format: ADME, organism-based; settings: read-out: Drug uptake
# [24] = biological target: Neuronal acetylcholine receptor subunit alpha-7 (Rattus norvegicus) (UniProt Q05941); assay: Agonist activity at rat alpha7 nAChR expressed in HEK293 cells co-expressing human RIC-3 assessed as maximum peak current at 10 uM at holding potential of -90 mV by whole-cell voltage clamp electrophysiology method relative to acetylcholine; format: cell-based; outline: as §3
# Rattus norvegicus [25] = assay: In vivo agonist activity at alpha7 nAChR in Wistar rat assessed as induction of Arc gene expression in medial prefrontal cortex at 3 mg/kg, sc after 2 hrs by qPCR method relative to control; format: functional; outline: as §2
# [26] = Plasma concentration in Wistar rat at 10 mg/kg, sc after 2 hrs; format: ADME, organism-based; outline: as §5
# Rattus norvegicus [27] = assay: Effect on beta2-microglobulin gene expression in Wistar rat medial prefrontal cortex at 0.3 to 10 mg/kg, sc after 2 hrs by qPCR method; format: ADME, organism-based; settings: in vivo; outline: as §4
# Chain of Neuronal acetylcholine receptor subunit alpha-7 (Homo sapiens, UniProt P36544) (P36544 whole entry): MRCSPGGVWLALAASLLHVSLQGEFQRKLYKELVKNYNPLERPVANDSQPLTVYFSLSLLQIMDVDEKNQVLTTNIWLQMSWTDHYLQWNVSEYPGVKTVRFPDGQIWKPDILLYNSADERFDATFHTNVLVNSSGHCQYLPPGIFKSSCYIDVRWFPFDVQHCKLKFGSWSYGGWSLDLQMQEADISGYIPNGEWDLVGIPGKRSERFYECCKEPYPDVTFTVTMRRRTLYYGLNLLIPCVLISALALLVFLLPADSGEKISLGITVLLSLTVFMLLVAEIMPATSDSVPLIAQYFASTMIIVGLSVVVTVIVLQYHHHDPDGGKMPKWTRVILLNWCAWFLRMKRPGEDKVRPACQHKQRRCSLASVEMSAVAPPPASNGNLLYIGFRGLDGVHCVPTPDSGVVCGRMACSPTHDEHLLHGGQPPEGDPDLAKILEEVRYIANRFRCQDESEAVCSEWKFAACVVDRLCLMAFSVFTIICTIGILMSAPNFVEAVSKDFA
# Chain of Neuronal acetylcholine receptor subunit alpha-7 (Rattus norvegicus, UniProt Q05941) (Q05941 whole entry): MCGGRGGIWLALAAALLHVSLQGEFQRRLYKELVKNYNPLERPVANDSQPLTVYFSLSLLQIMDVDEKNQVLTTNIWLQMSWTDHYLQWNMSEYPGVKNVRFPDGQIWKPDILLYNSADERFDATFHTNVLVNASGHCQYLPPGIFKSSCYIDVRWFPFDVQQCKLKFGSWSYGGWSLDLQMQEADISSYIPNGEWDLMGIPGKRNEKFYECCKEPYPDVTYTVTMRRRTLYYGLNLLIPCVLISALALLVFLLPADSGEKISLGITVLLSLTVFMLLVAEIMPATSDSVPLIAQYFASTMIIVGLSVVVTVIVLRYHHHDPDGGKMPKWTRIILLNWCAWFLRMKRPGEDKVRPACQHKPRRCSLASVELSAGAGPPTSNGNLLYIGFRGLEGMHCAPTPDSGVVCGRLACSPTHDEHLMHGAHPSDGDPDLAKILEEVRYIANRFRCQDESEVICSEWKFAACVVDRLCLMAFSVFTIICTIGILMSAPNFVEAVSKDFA
# Chain of Neuronal acetylcholine receptor subunit alpha-7 (Rattus norvegicus) (Q05941 whole entry): as above
structure (smiles),measurement,setting,value
COc1ccc2sc(NC3=NCC4(CN5CCC4CC5)N3)nc2c1 (racemic),EC50,[1],750 nM
same,Ratio IC50/EC50,Homo sapiens,0.068
same,IC50,[2],51 nM
Clc1cccc2sc(NC3=NCC4(CN5CCC4CC5)N3)nc12 (racemic),EC50,[1],120 nM
same,Ratio IC50/EC50,Homo sapiens,0.32
same,IC50,[2],38 nM
c1ccc2nc(NC3=NCC4(CN5CCC4CC5)N3)cnc2c1 (racemic),EC50,[1],490 nM
same,Ratio IC50/EC50,Homo sapiens,2.9
same,IC50,[2],1400 nM
c1ccc2oc(NC3=NCC4(CN5CCC4CC5)N3)nc2c1 (racemic),EC50,[1],53 nM
same,Ratio IC50/EC50,Homo sapiens,0.49
same,IC50,[2],26 nM
c1ccc2sc(NC3=NCC4(CN5CCC4CC5)N3)nc2c1 (centres undefined),fold change (FC),Rattus norvegicus [3],1.2
same,Emax,[4],78%
same,fold change (FC),Rattus norvegicus [5],2.7
same,fold change (FC),Rattus norvegicus [6],1.1
same,concentration at 2 h,[7],524 nM
same,concentration at 2 h,[8],1920 nM
same,fold change (FC),Rattus norvegicus [9],1.5
same,EC50,[1],26 nM
same,Kp at 2 h,[10],4.3
same,Kp at 2 h,[11],4.8
same,Kp at 2 h,[12],4
same,fold change (FC),Rattus norvegicus [13],1.7
same,Kp at 2 h,[14],4.1
same,Ratio IC50/EC50,Homo sapiens,1
same,fold change (FC),Rattus norvegicus [15],1.9
same,INH,[16],240 nM
same,IC50,[2],26 nM
same,concentration at 2 h,[17],43 nM
same,EC50,[18],200 nM
same,concentration at 2 h,[19],184 nM
same,concentration at 2 h,[20],12 nM
same,concentration at 2 h,[21],130 to 131 nM
same,fold change (FC),Rattus norvegicus [22],1
same,concentration at 2 h,[23],58 nM
same,Emax,[24],29%
same,fold change (FC),Rattus norvegicus [25],1.5
same,concentration at 2 h,[26],460 to 463 nM
same,Activity,Rattus norvegicus [27],Non-Toxic
Cc1ccc2nc(NC3=NCC4(CN5CCC4CC5)N3)oc2c1 (racemic),Emax,[4],58%
same,EC50,[1],35 nM
same,Ratio IC50/EC50,Homo sapiens,210 to 250
same,IC50,[2],7400 nM
same,EC50,[18],500 nM
same,Emax,[24],16%
CN1C(Nc2nc3ccccc3s2)=NCC12CN1CCC2CC1 (centres undefined),Emax,[4],67%
same,EC50,[1],170 nM
same,Ratio IC50/EC50,Homo sapiens,0.25
same,IC50,[2],43 nM
same,EC50,[18],1200 nM
same,Emax,[24],25%
Clc1ccc2nc(NC3=NCC4(CN5CCC4CC5)N3)sc2n1 (racemic),EC50,[1],56 nM
same,Ratio IC50/EC50,Homo sapiens,570
same,IC50,[2],32000 nM
CN1C(Nc2nc3ccc(Cl)nc3s2)=NCC12CN1CCC2CC1 (racemic),EC50,[1],550 nM
same,Ratio IC50/EC50,Homo sapiens,24
same,IC50,[2],13000 nM
Clc1cnc(NC2=NCC3(CN4CCC3CC4)N2)nc1 (racemic),Emax,[4],44%
same,EC50,[1],290 nM
same,Ratio IC50/EC50,Homo sapiens,2.1
same,IC50,[2],620 nM
same,EC50,[18],1100 nM
same,Emax,[24],11%
